Laboratory results reported in ChEMBL document CHEMBL1148613, “Synthesis and biological evaluation of novel phenylcarbazoles as potential anticancer agents” (J Med Chem, 2006).

Assays:
[1] = system: CEM/C2; assay: Cytotoxicity against camptothecin-resistant human leukemic CEMC2 cell line; format: functional, cell-based
Procedure, shortened: (§1)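 Human leukemia cells (CEM, or topoisomerase I-deficient CEM/C2) grown at 37 °C, 5% CO2 in RPMI 1640 with 10% FBS, glucose, HEPES, pyruvate and antibiotics. 2 × 10^4 exponentially growing cells seeded with graded drug concentrations, 72 h at 37 °C. Tetrazolium dye (CellTiter 96 aqueous one-solution) added for a further 2 h, absorbance read at 492 nm; IC50 reported.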

[2] = system: CCRF-CEM; assay: Cytotoxicity against human leukemic CEM cell line; format: functional, cell-based; procedure, shortened: as §1
[3] = Inhibitory activity against CDK1/Cyclin B from starfish oocytes; parameters: species or system Marthasterias glacialis; conditions: oocyte
Procedure, shortened: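 Starfish oocyte (M phase) CDK1/cyclin B, affinity-purified on p9CKShs1-sepharose. Buffer C (25 mM Mops pH 7.2, β-glycerophosphate, p-nitrophenyl phosphate, EGTA, 15 mM MgCl2, DTT, vanadate, phenyl phosphate), 1 mg/mL histone H1, 15 µM [γ-33P]ATP, 10 min at 30 °C. Read by P81 phosphocellulose binding, washing and scintillation counting; activity as percent of uninhibited control, DMSO controls.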

[4] = biological target: Cyclin-dependent kinase 5/CDK5 activator 1 (Homo sapiens, UniProt Q00535); assay: Inhibitory activity against CDK5/p25; format: protein-complex assay
Procedure, shortened: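 Recombinant mammalian CDK5 and p25, expressed in E. coli as GST fusions, glutathione-agarose purified and mixed in equal amounts. Assayed in buffer C pH 7.2 with 1 mg/mL histone H1 and 15 µM [γ-33P]ATP, 10 min at 30 °C. P81 filter binding and scintillation counting; activity as percent of maximal activity without inhibitor.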

[5] = biological target: Glycogen synthase kinase-3 (Homo sapiens, UniProt P49840+P49841); assay: Inhibitory activity against GSK3 from porcine brain; parameters: species or system Sus scrofa; conditions: target entry is the homologue from another species
Procedure, shortened: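 GSK-3α/β purified from porcine brain on immobilized axin, diluted 1/100 in BSA/DTT. Buffer A (25 mM Tris-HCl pH 7.5, 10 mM MgCl2, EGTA, DTT, 50 µg/mL heparin), GS-1 peptide substrate (5 µL of 40 µM), 15 µM [γ-33P]ATP, 30 min at 30 °C. P81 phosphocellulose filters washed in dilute phosphoric acid and counted; activity relative to no-inhibitor control.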

Sequence of Cyclin-dependent kinase 5/CDK5 activator 1 (Q00535 whole entry, the tested form may be a part): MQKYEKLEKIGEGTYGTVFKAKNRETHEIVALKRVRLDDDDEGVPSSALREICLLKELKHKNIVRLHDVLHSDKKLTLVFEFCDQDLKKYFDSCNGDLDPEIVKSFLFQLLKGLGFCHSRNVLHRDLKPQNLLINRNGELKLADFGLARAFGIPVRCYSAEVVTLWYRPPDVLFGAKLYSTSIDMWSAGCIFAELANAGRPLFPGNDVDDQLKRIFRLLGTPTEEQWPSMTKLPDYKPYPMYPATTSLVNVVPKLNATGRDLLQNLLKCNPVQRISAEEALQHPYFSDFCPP
Sequence of Cyclin-dependent kinase 5/CDK5 activator 1 (Q15078 whole entry, further chain, the tested form may be a part): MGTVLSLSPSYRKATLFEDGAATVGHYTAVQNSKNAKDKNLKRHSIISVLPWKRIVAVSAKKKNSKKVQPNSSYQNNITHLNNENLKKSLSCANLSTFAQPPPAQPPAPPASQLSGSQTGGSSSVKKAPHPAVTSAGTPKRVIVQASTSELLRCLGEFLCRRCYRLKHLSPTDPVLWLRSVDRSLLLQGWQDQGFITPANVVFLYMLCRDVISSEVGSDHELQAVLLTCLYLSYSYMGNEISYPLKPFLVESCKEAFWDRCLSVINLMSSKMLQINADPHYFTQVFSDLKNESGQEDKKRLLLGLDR

Row | SMILES | IC50 [1] [µM] | IC50 [2] [µM] | IC50 [3] [µM] | IC50 [4] [µM] | IC50 [5] [µM]
1 | O=C1c2c(c3c4ccccc4[nH]c3c3ccccc23)C(=O)N1C(CO)CO | 4.95 | 3.71 | > 10 | > 10 | –
2 | O=C1OC(=O)c2c1c1ccccc1c1[nH]c3ccccc3c21 | > 50 | > 25 | > 10 | > 10 | –
3 | O=C1NC(=O)c2c1c1ccccc1c1[nH]c3ccccc3c21 | > 100 | > 100 | 80 | 8.5 | 20
4 | O=C1c2c(c3c4cc(O)ccc4[nH]c3c3ccccc23)C(=O)N1C(CO)CO | 4.96 | 2.84 | > 10 | > 10 | –
5 | O=C1OC(=O)c2c1c1ccccc1c1[nH]c3ccc(O)cc3c21 | 32.3 | 14.7 | > 10 | > 10 | –
6 | CN(C)CCN1C(=O)c2c(c3c4cc(O)ccc4[nH]c3c3ccccc23)C1=O | 0.0187 | 0.0122 | > 10 | > 10 | –
7 | CN1C(=O)c2c(c3c4cc(O)ccc4[nH]c3c3ccccc23)C1=O | 4.17 | 1.64 | > 10 | > 10 | –
8 | CN(C)CCN1C(=O)c2c(c3c4ccccc4[nH]c3c3ccccc23)C1=O | 0.335 | 0.11 | > 10 | > 10 | –
9 | O=C1c2c(c3c4cc(O)ccc4[nH]c3c3ccccc23)C(=O)N1CCc1c[nH]cn1 | 1.9 | 0.715 | > 10 | > 10 | –
10 | CN1C(=O)c2c(c3c4ccccc4[nH]c3c3ccccc23)C1=O | > 100 | > 100 | > 10 | > 10 | –
11 | O=C1NC(=O)c2c1c1ccccc1c1[nH]c3ccc(O)cc3c21 | > 25 | > 25 | 0.58 | 0.25 | 0.46
12 | O=C1c2c(c3c4ccccc4[nH]c3c3ccccc23)C(=O)N1CCc1c[nH]cn1 | 2.92 | 1.58 | > 10 | > 10 | –
